Test results reported in ChEMBL document CHEMBL3588757, “Structure-based design, synthesis and biological testing of piperazine-linked bis-epipodophyllotoxin etoposide analogs” (Bioorg Med Chem, 2015).

Columns and labels:
[1] = tested on: NCI-H460; experiment: Cytotoxicity against human NCI-H460 cells assessed as cell growth at 0.05 uM by SRB assay; type: functional; conditions: read-out: Activity
[2] = Cytotoxicity against human NCI-ADR-RES cells assessed as cell growth at 0.05 uM by SRB assay; type: functional; conditions: read-out: Activity
[3] = tested on: OVCAR-3; experiment: Cytotoxicity against human OVCAR3 cells assessed as cell growth at 5 uM by SRB assay; type: functional; conditions: read-out: Activity
[4] = tested on: MCF7; experiment: Cytotoxicity against human MCF7 cells assessed as cell growth at 0.05 uM by SRB assay; type: functional; conditions: read-out: Activity
[5] = tested on: RXF 393; experiment: Cytotoxicity against human RXF393 cells assessed as cell growth at 50 uM by SRB assay; type: functional; conditions: read-out: Activity
[6] = tested on: MDA-MB-231; experiment: Cytotoxicity against human MDA-MB-231/ATCC cells assessed as cell growth at 0.05 uM by SRB assay; type: functional; conditions: read-out: Activity
[7] = tested on: KM12; experiment: Cytotoxicity against human KM12 cells assessed as cell growth at 0.5 uM by SRB assay; type: functional; conditions: read-out: Activity
[8] = tested on: SK-MEL-5; experiment: Cytotoxicity against human SK-MEL-5 cells assessed as cell growth at 5 uM by SRB assay; type: functional; conditions: read-out: Activity
[9] = tested on: OVCAR-4; experiment: Cytotoxicity against human OVCAR4 cells assessed as cell growth at 5 uM by SRB assay; type: functional; conditions: read-out: Activity
[10] = tested on: NCI-H460; experiment: Cytotoxicity against human NCI-H460 cells assessed as cell growth at 0.5 uM by SRB assay; type: functional; conditions: read-out: Activity
[11] = Cytotoxicity against human Hs578T cells assessed as cell growth at 0.5 uM by SRB assay; type: functional; conditions: Hs-578T, read-out: Activity
Procedure, shortened: (§1)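 Measured in the NCI-60 human tumour cell line panel using five-dose testing. Growth was recorded at each dose for each cell line, and a GI50 was derived for each line.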

[12] = tested on: HCC 2998; experiment: Cytotoxicity against human HCC2998 cells assessed as cell growth at 0.005 uM by SRB assay; type: functional; conditions: read-out: Activity; procedure, shortened: as §1
[13] = tested on: HL-60(TB); experiment: Cytotoxicity against human HL-60(TB) cells assessed as cell growth at 0.005 uM by SRB assay; type: functional; conditions: read-out: Activity; procedure, shortened: as §1
[14] = tested on: M14; experiment: Cytotoxicity against human M14 cells assessed as cell growth at 0.005 uM by SRB assay; type: functional; conditions: read-out: Activity
[15] = tested on: MDA-MB-468; experiment: Cytotoxicity against human MDA-MB-468 cells by SRB assay; type: functional
Procedure, shortened: (§2)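 NCI-60 panel screen; 5-dose testing giving GI50 per cell line, plus a single 10 µM one-dose test. Method details not given beyond the NCI screen.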

[16] = tested on: SW-620; experiment: Cytotoxicity against human SW620 cells assessed as cell growth at 0.5 uM by SRB assay; type: functional; conditions: read-out: Activity
[17] = tested on: MOLT-4; experiment: Cytotoxicity against human MOLT4 cells assessed as cell growth at 0.5 uM by SRB assay; type: functional; conditions: read-out: Activity
[18] = tested on: HCC 2998; experiment: Cytotoxicity against human HCC2998 cells assessed as cell growth at 0.05 uM by SRB assay; type: functional; conditions: read-out: Activity; procedure, shortened: as §1
[19] = tested on: UACC-257; experiment: Cytotoxicity against human UACC257 cells assessed as cell growth at 50 uM by SRB assay; type: functional; conditions: read-out: Activity
[20] = tested on: IGROV-1; experiment: Cytotoxicity against human IGROV1 cells assessed as cell growth at 0.5 uM by SRB assay; type: functional; conditions: read-out: Activity; procedure, shortened: as §1
[21] = tested on: MOLT-4; experiment: Cytotoxicity against human MOLT4 cells assessed as cell growth at 50 uM by SRB assay; type: functional; conditions: read-out: Activity
[22] = tested on: RPMI-8226; experiment: Cytotoxicity against human RPMI8226 cells assessed as cell growth at 0.005 uM by SRB assay; type: functional; conditions: read-out: Activity
[23] = tested on: MCF7; experiment: Cytotoxicity against human MCF7 cells by SRB assay; type: functional; procedure, shortened: as §2
[24] = tested on: M14; experiment: Cytotoxicity against human M14 cells assessed as cell growth at 0.5 uM by SRB assay; type: functional; conditions: read-out: Activity
[25] = tested on: TK-10; experiment: Cytotoxicity against human TK10 cells assessed as cell growth at 5 uM by SRB assay; type: functional; conditions: read-out: Activity
[26] = tested on: RXF 393; experiment: Cytotoxicity against human RXF393 cells assessed as cell growth at 0.05 uM by SRB assay; type: functional; conditions: read-out: Activity
[27] = Cytotoxicity against etoposide-resistant human K/VP.5 cells assessed as cell growth inhibition after 72 hrs by MTS assay; type: functional, cell-based; conditions: K/VP.5, 72 h
Procedure, shortened: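 K/VP.5 cells are a K562-derived subline, 26-fold etoposide-resistant, with decreased topoisomerase IIα mRNA and protein. Cells were grown in suspension in αMEM with 10% fetal calf serum. Drugs were given from DMSO stocks, with final DMSO typically 0.4% or less. Read-out was MTS absorbance after 72 h. Typically nine concentrations were run in duplicate on two days. IC50 came from a four-parameter logistic fit.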

[28] = tested on: HCT-15; experiment: Cytotoxicity against human HCT15 cells by SRB assay; type: functional; procedure, shortened: as §1
[29] = tested on: PC-3; experiment: Cytotoxicity against human PC3 cells assessed as cell growth at 5 uM by SRB assay; type: functional; conditions: read-out: Activity
[30] = tested on: SNB-75; experiment: Cytotoxicity against human SNB75 cells assessed as cell growth at 0.5 uM by SRB assay; type: functional; conditions: read-out: Activity
[31] = tested on: A549; experiment: Cytotoxicity against human A549/ATCC cells assessed as cell growth at 0.005 uM by SRB assay; type: functional; conditions: read-out: Activity
[32] = tested on: U-251; experiment: Cytotoxicity against human U251 cells assessed as cell growth at 0.05 uM by SRB assay; type: functional; conditions: read-out: Activity
[33] = tested on: U-251; experiment: Cytotoxicity against human U251 cells assessed as cell growth at 0.005 uM by SRB assay; type: functional; conditions: read-out: Activity
[34] = tested on: PC-3; experiment: Cytotoxicity against human PC3 cells assessed as cell growth at 0.005 uM by SRB assay; type: functional; conditions: read-out: Activity
[35] = tested on: UACC-62; experiment: Cytotoxicity against human UACC62 cells by SRB assay; type: functional; procedure, shortened: as §2
[36] = tested on: NCI-H226; experiment: Cytotoxicity against human NCI-H226 cells by SRB assay; type: functional; procedure, shortened: as §2
[37] = tested on: DU-145; experiment: Cytotoxicity against human DU145 cells by SRB assay; type: functional; procedure, shortened: as §1
[38] = tested on: SNB-75; experiment: Cytotoxicity against human SNB75 cells assessed as cell growth at 0.05 uM by SRB assay; type: functional; conditions: read-out: Activity
[39] = tested on: CCRF-CEM; experiment: Cytotoxicity against human CCRF-CEM cells by SRB assay; type: functional
[40] = read-out: LC50 (the source's name)
[41] = read-out: pLC50 (the source's name) (converted)

## COc1cc([C@@H]2c3cc4c(cc3[C@@H](NC(=O)CN3CCN(CCCCCCN5CCN(CC(=O)N[C@@H]6c7cc8c(cc7[C@@H](c7cc(OC)c(O)c(OC)c7)[C@H]7C(=O)OC[C@@H]76)OCO8)CC5)CC3)[C@H]3COC(=O)[C@H]23)OCO4)cc(OC)c1O
[1]
  growth at 0.05 µM: 89%
[2]
  growth at 0.05 µM: 103%
[3]
  growth at 5 µM: 63%
[4]
  growth at 0.05 µM: 77%
[5]
  growth at 50 µM: 7%
[6]
  growth at 0.05 µM: 94%
[7]
  growth at 0.5 µM: 81%
[8]
  growth at 5 µM: 57%
[9]
  growth at 5 µM: 64%
[10]
  growth at 0.5 µM: 35%
[11]
  growth at 0.5 µM: 77%
[12]
  growth at 0.005 µM: 104%
[13]
  growth at 0.005 µM: 120%
[14]
  growth at 0.005 µM: 89%
[15]; read-out: GI50
  GI50: 1.72 µM
[15]; [40]
  CC50: 50 µM
[15]; read-out: TGI
  TGI: 12.3 µM
[15]; read-out: pGI50 (converted)
  GI50: 1.74 µM
[15]; [41]
  CC50: > 50.1 µM
[15]; read-out: pTGI (converted)
  TGI: 12.3 µM
[16]
  growth at 0.5 µM: 63%
[17]
  growth at 0.5 µM: 23%
[18]
  growth at 0.05 µM: 104%
[19]
  growth at 50 µM: 41%
[20]
  growth at 0.5 µM: 89%
[21]
  growth at 50 µM: 5%
[22]
  growth at 0.005 µM: 102%
[23]; read-out: GI50
  GI50: 0.195 µM
[23]; [40]
  CC50: > 50 µM
[23]; read-out: TGI
  TGI: > 50 µM
[23]; read-out: pGI50 (converted)
  GI50: 0.195 µM
[23]; [41]
  CC50: > 50.1 µM
[23]; read-out: pTGI (converted)
  TGI: > 50.1 µM
[24]
  growth at 0.5 µM: 79%
[25]
  growth at 5 µM: 85%
[26]
  growth at 0.05 µM: 92%
[27]
  IC50: 0.88 µM
[28]; read-out: GI50
  GI50: > 50 µM
[28]; [40]
  CC50: > 50 µM
[28]; read-out: TGI
  TGI: > 50 µM
[28]; read-out: pGI50 (converted)
  GI50: > 50.1 µM
[28]; [41]
  CC50: > 50.1 µM
[28]; read-out: pTGI (converted)
  TGI: > 50.1 µM
[29]
  growth at 5 µM: 54%
[30]
  growth at 0.5 µM: 61%
[31]
  growth at 0.005 µM: 99%
[32]
  growth at 0.05 µM: 101%
[33]
  growth at 0.005 µM: 102%
[34]
  growth at 0.005 µM: 93%
[35]; read-out: GI50
  GI50: 1.55 µM
[35]; [40]
  CC50: > 50 µM
[35]; read-out: TGI
  TGI: 35.7 µM
[35]; read-out: pGI50 (converted)
  GI50: 1.55 µM
[35]; [41]
  CC50: > 50.1 µM
[35]; read-out: pTGI (converted)
  TGI: 35.5 µM
[36]; read-out: GI50
  GI50: 5.42 µM
[36]; [40]
  CC50: > 50 µM
[36]; read-out: TGI
  TGI: 46.8 µM
[36]; read-out: pGI50 (converted)
  GI50: 5.37 µM
[36]; [41]
  CC50: > 50.1 µM
[36]; read-out: pTGI (converted)
  TGI: 46.8 µM
[37]; read-out: GI50
  GI50: 1.66 µM
[37]; [40]
  CC50: > 50 µM
[37]; read-out: TGI
  TGI: > 50 µM
[37]; read-out: pGI50 (converted)
  GI50: 1.66 µM
[37]; [41]
  CC50: > 50.1 µM
[37]; read-out: pTGI (converted)
  TGI: > 50.1 µM
[38]
  growth at 0.05 µM: 77%
[39]; read-out: GI50
  GI50: 0.253 µM
[39]; [40]
  CC50: > 50 µM
[39]; read-out: TGI
  TGI: > 50 µM
[39]; read-out: pGI50 (converted)
  GI50: 0.251 µM
[39]; [41]
  CC50: > 50.1 µM
[39]; read-out: pTGI
  TGI: > 50.1 µM
